In series [1] the target is PI3-kinase p110-alpha/p85-alpha (Homo sapiens, UniProt P42336). Nature of the series: Inhibition of full length human p110alpha/p85alpha using PIP2 as substrate after 30 mins by TR-FRET assay. The series is classed as protein-complex assay. The gist of the method:
(§1)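 In vitro kinase assay run against each Class I PI3K isoform, with ATP at 2×Km steady-state concentration; IC50 values are the average of at least 2 determinations.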

Series [2] concerns the target Phosphatidylinositol 4,5-bisphosphate 3-kinase catalytic subunit gamma isoform (Homo sapiens, UniProt P48736). Nature of the series: Inhibition of full length human PI3Kgamma using PIP2 as substrate after 30 mins by TR-FRET assay. In short, it runs like this:
as §1

In another series the target is PI3K p110 beta/p85 alpha (Homo sapiens, UniProt P42338). Nature of the series: Inhibition of full length human His-tagged p110beta/p85alpha using PIP2 as substrate after 30 mins by TR-FRET assay. The series is classed as protein-complex assay. In short, it runs like this:
as §1

Series [3] concerns the target PI3-kinase p110-delta/p85-alpha (Homo sapiens, UniProt O00329). The experiment in a line: Inhibition of full length human p110delta/p85alpha using PIP2 as substrate after 30 mins by TR-FRET assay. The series is classed as protein-complex assay. In short, it runs like this: as §1
The nature of series [4]: Fraction unbound in cynomolgus monkey plasma. The series is classed as ADME, cell-free, Macaca fascicularis.
Series [5] in a line: Permeability across apical to basolateral side in human Caco2 cells at 10 uM after 1 to 2 hrs by LC/MS/MS analysis. It is filed as ADME, cell-based. The note with it: Caco-2, read-out: permeability.
Series [6] is described as follows: MRT in Sprague-Dawley rat at 1 mg/kg, iv by ESI-LC/MS/MS analysis. It is filed as ADME, organism-based. The note with it: in vivo.
A short description of series [7]: Volume of distribution at steady state in cynomolgus monkey at 1 mg/kg, iv by ESI-LC/MS/MS analysis. It is filed as ADME, organism-based, Macaca fascicularis. The note with it: in vivo, read-out: Vdss.
Series [8] deals with Voltage-gated inwardly rectifying potassium channel KCNH2 (Homo sapiens, UniProt Q12809). The experiment in a line: Inhibition of human ERG at 25 uM.
Chain of Voltage-gated inwardly rectifying potassium channel KCNH2 (Q12809 whole entry): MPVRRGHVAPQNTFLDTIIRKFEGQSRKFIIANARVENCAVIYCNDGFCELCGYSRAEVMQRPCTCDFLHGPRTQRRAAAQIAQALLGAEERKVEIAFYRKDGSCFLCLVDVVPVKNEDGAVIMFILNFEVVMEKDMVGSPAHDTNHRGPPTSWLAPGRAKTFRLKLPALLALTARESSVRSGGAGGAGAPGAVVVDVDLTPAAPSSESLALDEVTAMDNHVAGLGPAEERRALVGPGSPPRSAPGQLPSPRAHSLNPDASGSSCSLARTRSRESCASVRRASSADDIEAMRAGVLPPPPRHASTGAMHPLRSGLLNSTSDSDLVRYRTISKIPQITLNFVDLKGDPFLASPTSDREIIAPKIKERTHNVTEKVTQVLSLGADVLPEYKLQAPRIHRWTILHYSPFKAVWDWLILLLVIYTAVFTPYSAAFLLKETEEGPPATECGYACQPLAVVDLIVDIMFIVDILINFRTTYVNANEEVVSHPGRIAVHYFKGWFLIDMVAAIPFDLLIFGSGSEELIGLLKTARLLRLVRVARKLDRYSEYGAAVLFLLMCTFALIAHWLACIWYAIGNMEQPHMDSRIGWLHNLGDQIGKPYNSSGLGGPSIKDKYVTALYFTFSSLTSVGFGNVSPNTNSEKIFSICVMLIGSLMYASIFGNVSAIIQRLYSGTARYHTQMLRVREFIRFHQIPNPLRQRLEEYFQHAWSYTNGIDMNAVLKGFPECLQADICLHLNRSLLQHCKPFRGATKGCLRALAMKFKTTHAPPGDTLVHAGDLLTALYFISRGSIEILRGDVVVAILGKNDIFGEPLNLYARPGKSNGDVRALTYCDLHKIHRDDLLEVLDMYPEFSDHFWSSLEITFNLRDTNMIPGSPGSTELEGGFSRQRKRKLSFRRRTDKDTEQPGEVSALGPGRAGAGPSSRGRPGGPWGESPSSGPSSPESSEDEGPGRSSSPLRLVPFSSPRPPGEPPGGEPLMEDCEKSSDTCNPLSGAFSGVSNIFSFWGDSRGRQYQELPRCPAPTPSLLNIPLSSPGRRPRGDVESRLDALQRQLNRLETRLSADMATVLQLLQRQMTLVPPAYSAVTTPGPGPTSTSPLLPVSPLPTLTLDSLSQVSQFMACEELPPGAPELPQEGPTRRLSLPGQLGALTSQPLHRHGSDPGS
The nature of series [9]: Terminal half life in Sprague-Dawley rat at 1 mg/kg, iv by ESI-LC/MS/MS analysis. The note with it: in vivo, read-out: beta t1/2 (converted). It is filed as ADME, organism-based.
The nature of series [10]: Fraction unbound in Sprague-Dawley rat plasma. It is filed as ADME, cell-free.
Series [11] has as its target T1, Aldehyde oxidase (Homo sapiens, UniProt Q06278).
T1 sequence (Q06278 whole entry): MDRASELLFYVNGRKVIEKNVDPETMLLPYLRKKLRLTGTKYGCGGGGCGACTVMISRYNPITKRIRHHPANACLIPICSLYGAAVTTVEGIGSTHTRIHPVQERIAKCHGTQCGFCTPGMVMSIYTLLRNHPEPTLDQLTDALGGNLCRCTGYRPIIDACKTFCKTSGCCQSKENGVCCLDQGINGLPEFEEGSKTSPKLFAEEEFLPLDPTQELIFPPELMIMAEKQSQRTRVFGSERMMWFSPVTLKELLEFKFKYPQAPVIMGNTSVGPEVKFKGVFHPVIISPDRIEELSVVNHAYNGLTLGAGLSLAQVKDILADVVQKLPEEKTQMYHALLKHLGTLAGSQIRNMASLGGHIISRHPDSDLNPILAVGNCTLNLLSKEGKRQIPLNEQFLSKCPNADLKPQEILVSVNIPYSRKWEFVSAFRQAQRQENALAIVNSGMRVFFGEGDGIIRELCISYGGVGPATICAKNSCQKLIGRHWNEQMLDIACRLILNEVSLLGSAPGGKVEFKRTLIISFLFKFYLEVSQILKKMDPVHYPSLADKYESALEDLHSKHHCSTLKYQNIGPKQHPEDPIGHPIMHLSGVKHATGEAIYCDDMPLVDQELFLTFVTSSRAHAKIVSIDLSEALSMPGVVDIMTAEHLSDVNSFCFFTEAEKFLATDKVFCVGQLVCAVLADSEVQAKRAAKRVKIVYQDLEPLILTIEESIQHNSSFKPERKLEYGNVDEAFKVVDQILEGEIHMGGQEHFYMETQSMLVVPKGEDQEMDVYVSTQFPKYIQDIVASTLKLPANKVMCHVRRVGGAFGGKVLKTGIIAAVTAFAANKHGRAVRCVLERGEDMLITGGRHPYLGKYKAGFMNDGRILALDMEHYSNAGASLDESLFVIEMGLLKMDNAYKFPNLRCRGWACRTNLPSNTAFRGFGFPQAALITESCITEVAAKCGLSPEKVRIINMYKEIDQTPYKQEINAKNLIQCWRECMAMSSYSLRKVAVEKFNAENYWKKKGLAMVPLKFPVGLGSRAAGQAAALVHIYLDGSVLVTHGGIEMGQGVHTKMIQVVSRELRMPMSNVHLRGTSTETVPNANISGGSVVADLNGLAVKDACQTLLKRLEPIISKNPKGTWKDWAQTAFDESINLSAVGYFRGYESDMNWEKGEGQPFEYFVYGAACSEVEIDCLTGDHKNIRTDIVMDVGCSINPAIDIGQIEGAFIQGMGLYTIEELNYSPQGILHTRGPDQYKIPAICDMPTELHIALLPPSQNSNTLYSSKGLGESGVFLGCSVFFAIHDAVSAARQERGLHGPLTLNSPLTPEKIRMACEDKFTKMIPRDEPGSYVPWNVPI
Nature of the series: Drug metabolism in human liver cytosol assessed as AO-mediated 4-(6-(2-amino-3-fluoropyridin-4-yl)-2-methyl-4-(4H-1,2,4-triazol-3-yl)-1H-benzo[d]imidazol-1-yl)-5,8-difluoroquinolin-2(1H)-one metabolite formation at 0.5 uM measured after 2 hrs by UHPLC-HRMS based assay. The series is classed as ADME, subcellular.

For series [12], the target named is T1, Aldehyde oxidase. Nature of the series: Drug metabolism in human hepatocytes assessed as AO-mediated 4-(6-(2-amino-3-fluoropyridin-4-yl)-2-methyl-4-(4H-1,2,4-triazol-3-yl)-1H-benzo[d]imidazol-1-yl)-5,8-difluoroquinolin-2(1H)-one metabolite formation at 0.5 uM measured up to 250 mins by UHPLC-HRMS based assay. The series is classed as ADME, cell-based.
Series [13] can be described thus: Volume of distribution at steady state in rhesus monkey at 1 mg/kg, iv by ESI-LC/MS/MS analysis. The series is classed as ADME, organism-based, Macaca mulatta. The note with it: in vivo, read-out: Vdss.
Series [14] is described as follows: Fraction unbound in rhesus monkey plasma. The series is classed as ADME, cell-free, Macaca mulatta.
The nature of series [15]: Terminal half life in rhesus monkey at 1 mg/kg, iv by ESI-LC/MS/MS analysis. The series is classed as ADME, organism-based, Macaca mulatta. The note with it: in vivo, read-out: beta t1/2 (converted).
Series [16] is described as follows: Terminal half life in cynomolgus monkey at 1 mg/kg, iv by ESI-LC/MS/MS analysis. It is filed as ADME, organism-based, Macaca fascicularis. The note with it: in vivo, read-out: beta t1/2 (converted).
A short description of series [17]: Clearance in Sprague-Dawley rat at 1 mg/kg, iv by ESI-LC/MS/MS analysis. It is filed as ADME, organism-based. The note with it: in vivo.
Series [18] can be described thus: Efflux ratio of apparent permeability in human Caco2 cells at 10 uM after 1 to 2 hrs by LC/MS/MS analysis. The note with it: Caco-2. It is filed as ADME, cell-based.
Series [19] is described as follows: MRT in rhesus monkey at 1 mg/kg, iv by ESI-LC/MS/MS analysis. The note with it: in vivo. It is filed as ADME, organism-based, Macaca mulatta.
Series [20] concerns the target T1, Aldehyde oxidase. The experiment in a line: Drug metabolism in human hepatocytes assessed as AO-mediated triazole oxidation at 0.5 uM measured up to 250 mins by UHPLC-HRMS based assay. It is filed as ADME, cell-based.
A short description of series [21]: Clearance in rhesus monkey at 1 mg/kg, iv by ESI-LC/MS/MS analysis. It is filed as ADME, organism-based, Macaca mulatta. The note with it: in vivo.
Series [22] is described as follows: Clearance in Beagle dog at 1 mg/kg, iv by ESI-LC/MS/MS analysis. The note with it: in vivo. The series is classed as ADME, organism-based, Canis lupus familiaris.
Series [23] is described as follows: Intrinsic clearance in human liver microsomes at 1 uM measured in presence of NADPH/UDPGA by UHPLC-HRMS based assay. It is filed as ADME, Microsome.
Series [24] can be described thus: Fraction unbound in Beagle dog plasma. It is filed as ADME, cell-free, Canis lupus familiaris.
Series [25] can be described thus: Oral bioavailability in cynomolgus monkey at 5 mg/kg by ESI-LC/MS/MS analysis. It is filed as ADME, organism-based, Macaca fascicularis. The note with it: in vivo.
Series [26] has as its target Phosphatidylinositol 4,5-bisphosphate 3-kinase catalytic subunit beta isoform (Homo sapiens) (UniProt P42338). Nature of the series: Inhibition of partial length human PI3Kbeta expressed in mammalian system at 10 uM by active site-directed competition binding based KINOMEscan assay. In short, it runs like this: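 Active-site-directed competition binding assay across more than 400 human kinases, with compound tested at 10 µM.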

Series [27] in a line: Terminal half life in Beagle dog at 1 mg/kg, iv by ESI-LC/MS/MS analysis. The series is classed as ADME, organism-based, Canis lupus familiaris. The note with it: in vivo, read-out: beta t1/2 (converted).
Series [28] is described as follows: MRT in cynomolgus monkey at 1 mg/kg, iv by ESI-LC/MS/MS analysis. It is filed as ADME, organism-based, Macaca fascicularis. The note with it: in vivo.
Series [29] in a line: Volume of distribution at steady state in Sprague-Dawley rat at 1 mg/kg, iv by ESI-LC/MS/MS analysis. It is filed as ADME, organism-based. The note with it: in vivo, read-out: Vdss.
Series [30] in a line: Volume of distribution at steady state in Beagle dog at 1 mg/kg, iv by ESI-LC/MS/MS analysis. The note with it: in vivo, read-out: Vdss. The series is classed as ADME, organism-based, Canis lupus familiaris.
Series [31] is described as follows: Conformation stability assessed as rate constant for (P)-4-(1-(5,8-difluoroquinolin-4-yl)-2-methyl-4-(4H-1,2,4-triazol-3-yl)-1H-benzo[d]imidazol-6-yl)-3-fluoropyridin-2-amine formation at 10 mg at 120 degC by chiral SFC analysis. The series is classed as physicochemical.
Series [32] in a line: Clearance in cynomolgus monkey at 1 mg/kg, iv by ESI-LC/MS/MS analysis. It is filed as ADME, organism-based, Macaca fascicularis. The note with it: in vivo.
Another series relates to Cytochrome P450. The experiment in a line: Inhibition of human CYP450 at 25 uM. The series is classed as ADME, protein assay.
The nature of series [33]: MRT in Beagle dog at 1 mg/kg, iv by ESI-LC/MS/MS analysis. The note with it: in vivo. The series is classed as ADME, organism-based, Canis lupus familiaris.
A short description of series [34]: Oral bioavailability in Sprague-Dawley rat at 5 mg/kg by ESI-LC/MS/MS analysis. The series is classed as ADME, organism-based. The note with it: in vivo.

Structures are written as SMILES. Where “and” joins values, the source holds several entries; their conditions need not be identical. Equal values may be shown once. Entries after “also recorded” stand apart in the source; their conditions may differ. Calls of active or inactive are those of the source. No cut-off for these calls is given here.

Chain of Phosphatidylinositol 4,5-bisphosphate 3-kinase catalytic subunit gamma isoform (P48736 whole entry, canonical isoform): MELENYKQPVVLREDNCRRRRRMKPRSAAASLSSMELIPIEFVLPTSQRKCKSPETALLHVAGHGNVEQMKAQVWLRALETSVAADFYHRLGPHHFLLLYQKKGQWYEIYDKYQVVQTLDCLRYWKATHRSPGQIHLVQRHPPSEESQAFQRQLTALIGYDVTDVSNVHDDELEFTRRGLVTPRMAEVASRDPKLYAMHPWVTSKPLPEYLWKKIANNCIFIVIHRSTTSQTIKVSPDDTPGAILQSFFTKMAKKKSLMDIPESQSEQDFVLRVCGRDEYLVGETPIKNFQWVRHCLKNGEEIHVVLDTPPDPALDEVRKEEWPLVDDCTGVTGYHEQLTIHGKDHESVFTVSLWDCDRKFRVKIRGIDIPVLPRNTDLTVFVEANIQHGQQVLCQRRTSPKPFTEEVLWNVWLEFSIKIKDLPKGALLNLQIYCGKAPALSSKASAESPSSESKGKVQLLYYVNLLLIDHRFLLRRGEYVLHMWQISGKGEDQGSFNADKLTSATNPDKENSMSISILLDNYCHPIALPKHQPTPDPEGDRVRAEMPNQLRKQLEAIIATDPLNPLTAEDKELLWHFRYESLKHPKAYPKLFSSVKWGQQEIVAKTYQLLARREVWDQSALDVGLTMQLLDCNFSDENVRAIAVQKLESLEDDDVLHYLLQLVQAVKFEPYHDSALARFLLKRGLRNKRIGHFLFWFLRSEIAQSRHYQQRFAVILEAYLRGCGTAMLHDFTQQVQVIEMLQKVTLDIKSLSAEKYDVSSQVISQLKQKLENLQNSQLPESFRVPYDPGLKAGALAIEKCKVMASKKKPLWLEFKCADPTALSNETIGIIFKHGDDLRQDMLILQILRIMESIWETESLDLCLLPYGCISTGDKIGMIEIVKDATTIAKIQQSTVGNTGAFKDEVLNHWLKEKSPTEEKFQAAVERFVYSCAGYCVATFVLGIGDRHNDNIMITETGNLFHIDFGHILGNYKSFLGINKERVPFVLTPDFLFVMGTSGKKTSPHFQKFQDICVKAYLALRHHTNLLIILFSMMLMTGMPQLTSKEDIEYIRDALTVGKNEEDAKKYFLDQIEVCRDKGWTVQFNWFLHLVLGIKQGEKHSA
Chain of PI3-kinase p110-delta/p85-alpha (P27986 whole entry): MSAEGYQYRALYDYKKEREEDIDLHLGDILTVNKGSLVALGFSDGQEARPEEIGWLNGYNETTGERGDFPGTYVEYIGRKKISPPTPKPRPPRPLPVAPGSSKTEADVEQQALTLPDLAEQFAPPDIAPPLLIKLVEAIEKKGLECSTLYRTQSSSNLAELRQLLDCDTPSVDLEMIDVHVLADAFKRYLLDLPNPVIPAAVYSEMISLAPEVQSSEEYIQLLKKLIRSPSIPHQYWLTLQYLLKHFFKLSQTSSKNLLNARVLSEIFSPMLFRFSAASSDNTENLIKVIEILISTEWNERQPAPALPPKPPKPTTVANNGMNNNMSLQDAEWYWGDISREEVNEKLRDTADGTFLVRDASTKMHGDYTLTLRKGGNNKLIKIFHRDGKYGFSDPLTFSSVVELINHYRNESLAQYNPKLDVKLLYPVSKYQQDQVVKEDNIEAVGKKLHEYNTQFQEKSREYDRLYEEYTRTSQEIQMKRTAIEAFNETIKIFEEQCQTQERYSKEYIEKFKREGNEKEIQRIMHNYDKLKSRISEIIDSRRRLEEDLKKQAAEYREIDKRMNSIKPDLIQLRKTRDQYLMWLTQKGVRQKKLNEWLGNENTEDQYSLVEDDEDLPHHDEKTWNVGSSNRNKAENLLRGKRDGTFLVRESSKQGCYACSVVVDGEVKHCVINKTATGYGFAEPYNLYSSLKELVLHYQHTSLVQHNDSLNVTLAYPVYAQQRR
Chain of PI3-kinase p110-delta/p85-alpha (O00329 whole entry): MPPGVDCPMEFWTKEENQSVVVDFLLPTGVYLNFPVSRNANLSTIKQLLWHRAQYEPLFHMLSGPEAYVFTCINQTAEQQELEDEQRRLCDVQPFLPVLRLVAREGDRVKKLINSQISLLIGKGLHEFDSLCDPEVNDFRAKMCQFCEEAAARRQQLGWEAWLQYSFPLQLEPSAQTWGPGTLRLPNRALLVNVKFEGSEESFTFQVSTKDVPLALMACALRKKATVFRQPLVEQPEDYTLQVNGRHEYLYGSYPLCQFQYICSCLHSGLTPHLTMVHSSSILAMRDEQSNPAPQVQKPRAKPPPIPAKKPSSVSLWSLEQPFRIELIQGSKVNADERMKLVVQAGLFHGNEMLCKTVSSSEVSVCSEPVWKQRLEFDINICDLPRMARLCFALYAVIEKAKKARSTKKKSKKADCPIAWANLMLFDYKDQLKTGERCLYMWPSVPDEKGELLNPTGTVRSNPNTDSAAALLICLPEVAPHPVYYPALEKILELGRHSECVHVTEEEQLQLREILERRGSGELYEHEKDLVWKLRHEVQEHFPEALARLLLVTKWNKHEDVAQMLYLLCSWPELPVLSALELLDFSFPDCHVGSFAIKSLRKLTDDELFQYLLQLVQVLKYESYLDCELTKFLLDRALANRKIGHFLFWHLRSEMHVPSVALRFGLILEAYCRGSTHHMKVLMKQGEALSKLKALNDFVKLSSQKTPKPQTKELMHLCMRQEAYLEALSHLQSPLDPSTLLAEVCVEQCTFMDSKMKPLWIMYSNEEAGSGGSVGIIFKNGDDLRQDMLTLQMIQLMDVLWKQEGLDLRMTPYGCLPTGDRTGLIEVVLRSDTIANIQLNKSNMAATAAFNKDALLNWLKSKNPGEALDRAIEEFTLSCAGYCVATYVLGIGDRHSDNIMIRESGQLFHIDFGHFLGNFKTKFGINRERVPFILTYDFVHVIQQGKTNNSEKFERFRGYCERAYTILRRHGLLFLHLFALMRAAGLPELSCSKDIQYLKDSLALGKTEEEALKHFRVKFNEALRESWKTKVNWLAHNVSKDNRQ
Chain of Phosphatidylinositol 4,5-bisphosphate 3-kinase catalytic subunit beta isoform (Homo sapiens) (P42338 whole entry, looked up, canonical isoform): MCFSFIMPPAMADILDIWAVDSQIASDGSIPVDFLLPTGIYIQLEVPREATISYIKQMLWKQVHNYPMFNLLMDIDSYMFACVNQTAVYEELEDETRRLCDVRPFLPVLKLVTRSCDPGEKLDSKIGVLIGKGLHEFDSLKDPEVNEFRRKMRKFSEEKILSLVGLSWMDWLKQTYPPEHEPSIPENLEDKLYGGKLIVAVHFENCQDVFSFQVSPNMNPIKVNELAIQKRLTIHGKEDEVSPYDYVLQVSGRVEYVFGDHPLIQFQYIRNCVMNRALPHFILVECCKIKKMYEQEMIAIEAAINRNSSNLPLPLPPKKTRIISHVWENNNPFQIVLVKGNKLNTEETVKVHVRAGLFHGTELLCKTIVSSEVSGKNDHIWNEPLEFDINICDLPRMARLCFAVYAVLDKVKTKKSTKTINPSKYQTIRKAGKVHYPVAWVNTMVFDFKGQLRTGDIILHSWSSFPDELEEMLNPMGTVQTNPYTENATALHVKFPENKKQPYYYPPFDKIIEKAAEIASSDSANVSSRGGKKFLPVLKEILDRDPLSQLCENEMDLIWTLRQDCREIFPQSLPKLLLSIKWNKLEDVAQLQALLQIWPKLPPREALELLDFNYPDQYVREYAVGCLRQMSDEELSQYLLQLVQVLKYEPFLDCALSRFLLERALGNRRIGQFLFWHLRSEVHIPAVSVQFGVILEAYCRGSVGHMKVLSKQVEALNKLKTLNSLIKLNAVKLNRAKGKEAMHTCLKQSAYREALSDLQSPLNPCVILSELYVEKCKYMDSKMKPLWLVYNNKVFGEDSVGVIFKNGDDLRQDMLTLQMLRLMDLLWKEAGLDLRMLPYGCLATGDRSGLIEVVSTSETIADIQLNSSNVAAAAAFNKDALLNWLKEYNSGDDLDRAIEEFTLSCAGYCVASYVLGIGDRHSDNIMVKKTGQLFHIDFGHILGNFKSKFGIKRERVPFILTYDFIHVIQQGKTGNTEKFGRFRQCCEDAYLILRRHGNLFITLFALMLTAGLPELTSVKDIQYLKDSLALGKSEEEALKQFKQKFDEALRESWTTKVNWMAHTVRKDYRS

As for `Nc1nccc(-c2cc(-c3nnc[nH]3)c3ncn(-c4ccnc5c(F)ccc(F)c45)c3c2)c1F`, the IC50 in series [1] was 233 nM; in series [2], 440 nM; at PI3K p110 beta/p85 alpha, 11 nM; in [3] it was 67 nM.

For `Cc1nc2c(-c3nnc[nH]3)cc(-c3ccnc(N)c3F)cc2n1-c1ccnc2c(F)ccc(F)c12`, the fraction unbound in series [4] was determined as 0.062; in [10], 0.19; in [14], 0.072; in series [24], 0.078. In series [5], the Papp A→B at 10 µM came to 17 ×10⁻⁶ cm/s. The mean residence time (MRT) is 3.87 h in [6], 6.2 h in [19], 4.3 h in [28] and 4.04 h in [33]. The Vd in series [7] was determined as 0.45 L/kg; in series [13] it was 0.63 L/kg; in series [29], 2.68 L/kg; in series [30] it was 0.89 L/kg. Further, the “inhibition (INH)” value (in series [8]; in the series with Cytochrome P450) was “Not Active” in each case. Also, the half-life in series [9] was 9.55 h; in [15], 6.04 h; in series [16], 5.17 h; in series [27] it was 3.61 h. The Drug metabolism entry on Aldehyde oxidase [11] was “Metabolite_Notdetected; also recorded: Metabolite_Detected”; on Aldehyde oxidase [12], “Metabolite_Detected”; on Aldehyde oxidase [20] it was “Metabolite_Detected”. The clearance was 11.3 mL/min/kg in series [17], 1.67 mL/min/kg in [21], 3.67 mL/min/kg in series [22] and 1.83 mL/min/kg in series [32]. The efflux ratio at 10 µM in [18] is under 1.5. Besides, the IC50 in [2] is > 10000 nM and 4270 nM and 4160 nM. Besides, the Stability entry on Aldehyde oxidase [20] is recorded as “Stable”. In series [23] (liver microsomes, read-out: CLH (converted)), the CLint scaled at 1 µM was 2.5 mL/min/kg. The CLH in series [23] (microsomes, 1 µM) was under 2 mL/min/kg. The bioavailability in series [25] is 64.2%; in [34] it was 60.4%. In addition, in series [26], the inhibition entry is “Active”. For the same compound, the K in series [31] amounted to 2.64 ×10⁻⁷ /s.
